Data: ChEMBL document CHEMBL1148625, “3-(1,1-dioxo-2H-(1,2,4)-benzothiadiazin-3-yl)-4-hydroxy-2(1H)-quinolinones, potent inhibitors of hepatitis C virus RNA-dependent RNA polymerase” (J Med Chem, 2006)

Assays:
[1] = molecular target: RNA-directed RNA polymerase (Hepacivirus hominis) (UniProt O39930); assay: Inhibition of HCV RNA replication in Huh7 cells; type: functional, cell-based; settings: Huh-7
Summary of the method: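 Huh-7 subgenomic replicon cells were seeded at 3 × 10³/well in DMEM with 10% FCS, 1% NEAA and 1 mg/mL G418, and allowed 4 h to attach. Eleven 2.5-fold DMSO dilutions were added (final 10,000 to 1.0 nM) and cells incubated 40 h. Neo RNA was measured by TaqMan RT-PCR, normalised to cyclophilin against DMSO controls; n = 8 wells per dilution.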

[2] = Clearance in Sprague-Dawley rat at 1.3 mg/kg, iv or 7.7 mg/kg, po; type: ADME, organism-based; settings: in vivo
Summary of the method: (§1)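 Single intravenous or oral doses given to Sprague-Dawley rats. Values are reported as means: Cmax (ng/mL), half-life (min), plasma clearance (mL/min/kg), steady-state volume of distribution (L/kg) and oral bioavailability F (%).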

[3] = Clearance in cynomolgus monkey at 1.8 mg/kg, iv or 1.6 mg/kg, po; type: ADME, organism-based, Macaca fascicularis; settings: in vivo
Summary of the method: (§2)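 Single-dose administration, given both intravenously and orally, to Sprague-Dawley rats, beagle dogs or cynomolgus monkeys. Plasma pharmacokinetic parameters are reported as means: Cmax in ng/mL, terminal half-life in min, clearance in mL/min/kg, steady-state volume of distribution in L/kg, and oral bioavailability F in %.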

[4] = Oral bioavailability in Sprague-Dawley rat at 1.3 mg/kg, iv or 7.7 mg/kg, po; type: ADME, organism-based; settings: in vivo; summary of the method: as §1
[5] = Oral bioavailability in Beagle dog at 0.9 mg/kg, iv or 1.1 mg/kg, po; type: ADME, organism-based, Canis lupus familiaris; settings: in vivo
Summary of the method: (§3)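 Single-dose study, with separate intravenous and oral administrations at the listed mg/kg. Plasma concentrations were followed over time, and mean values were derived for Cmax, T1/2, clearance (mL/min/kg), Vdss (L/kg) and oral bioavailability (%).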

[6] = Oral bioavailability in cynomolgus monkey at 1.8 mg/kg, iv or 1.6 mg/kg, po; type: ADME, organism-based, Macaca fascicularis; settings: in vivo; summary of the method: as §2
[7] = Volume of distribution in Sprague-Dawley rat at 1.3 mg/kg, iv or 7.7 mg/kg, po; type: ADME, organism-based; settings: in vivo, read-out: Vdss; summary of the method: as §1
[8] = Volume of distribution in Beagle dog at 0.9 mg/kg, iv or 1.1 mg/kg, po; type: ADME, organism-based, Canis lupus familiaris; settings: in vivo, read-out: Vdss; summary of the method: as §3
[9] = Volume of distribution in cynomolgus monkey at 1.8 mg/kg, iv or 1.6 mg/kg, po; type: ADME, organism-based, Macaca fascicularis; settings: in vivo, read-out: Vdss; summary of the method: as §2
[10] = Half life in Sprague-Dawley rat at 1.3 mg/kg, iv or 7.7 mg/kg, po; type: ADME, organism-based; settings: in vivo; summary of the method: as §1
[11] = Half life in Beagle dog at 0.9 mg/kg, iv or 1.1 mg/kg, po; type: ADME, organism-based, Canis lupus familiaris; settings: in vivo; summary of the method: as §3
[12] = Half life in cynomolgus monkey at 1.8 mg/kg, iv or 1.6 mg/kg, po; type: ADME, organism-based, Macaca fascicularis; settings: in vivo; summary of the method: as §2
[13] = molecular target: RNA-directed RNA polymerase (Hepacivirus hominis, UniProt O39930); assay: Inhibitory activity against HCV delta 21 NS5B RNA polymerase by SPA assay; design: species or system Hepatitis C virus subtype 1b
Chain of RNA-directed RNA polymerase (O39930 whole entry): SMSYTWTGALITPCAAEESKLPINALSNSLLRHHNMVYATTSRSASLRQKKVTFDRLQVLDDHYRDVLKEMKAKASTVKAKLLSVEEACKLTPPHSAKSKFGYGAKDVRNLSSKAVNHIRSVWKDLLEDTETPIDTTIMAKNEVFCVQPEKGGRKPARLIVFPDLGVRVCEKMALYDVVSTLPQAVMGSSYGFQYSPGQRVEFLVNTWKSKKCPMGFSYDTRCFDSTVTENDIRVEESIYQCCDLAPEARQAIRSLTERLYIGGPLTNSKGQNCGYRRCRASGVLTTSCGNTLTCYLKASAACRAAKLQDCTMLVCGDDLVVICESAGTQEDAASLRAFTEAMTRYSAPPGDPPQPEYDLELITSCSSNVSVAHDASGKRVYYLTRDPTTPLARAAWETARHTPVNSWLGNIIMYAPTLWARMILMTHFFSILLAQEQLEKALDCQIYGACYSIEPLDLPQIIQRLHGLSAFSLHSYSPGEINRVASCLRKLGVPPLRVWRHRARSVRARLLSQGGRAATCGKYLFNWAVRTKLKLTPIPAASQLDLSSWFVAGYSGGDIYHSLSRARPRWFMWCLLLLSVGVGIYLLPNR

[14] = Cmax in Sprague-Dawley rat at 1.3 mg/kg, iv or 7.7 mg/kg, po; type: ADME, organism-based; settings: in vivo; summary of the method: as §1
[15] = Cmax in Beagle dog at 0.9 mg/kg, iv or 1.1 mg/kg, po; type: ADME, organism-based, Canis lupus familiaris; settings: in vivo; summary of the method: as §3
[16] = Cmax in cynomolgus monkey at 1.8 mg/kg, iv or 1.6 mg/kg, po; type: ADME, organism-based, Macaca fascicularis; settings: in vivo; summary of the method: as §2
[17] = Clearance in Beagle dog at 0.9 mg/kg, iv or 1.1 mg/kg, po; settings: in vivo
[18] = Clearance in Sprague-Dawley rat at 0.8 mg/kg, iv or 5.8 mg/kg, po; type: ADME, organism-based; settings: in vivo
Summary of the method: (§4)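 Single-dose pharmacokinetics in the named species, given iv and orally at the stated doses. Plasma Cmax, half-life, clearance, steady-state volume of distribution and oral bioavailability were reported as mean values.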

[19] = Clearance in Beagle dog at 0.8 mg/kg, iv or 1.8 mg/kg, po; type: ADME, organism-based, Canis lupus familiaris; settings: in vivo; summary of the method: as §2
[20] = Oral bioavailability in Sprague-Dawley rat at 0.8 mg/kg, iv or 5.8 mg/kg, po; type: ADME, organism-based; settings: in vivo; summary of the method: as §4
[21] = Oral bioavailability in Beagle dog at 0.8 mg/kg, iv or 1.8 mg/kg, po; type: ADME, organism-based, Canis lupus familiaris; settings: in vivo; summary of the method: as §2
[22] = Volume of distribution in Sprague-Dawley rat at 0.8 mg/kg, iv or 5.8 mg/kg, po; type: ADME, organism-based; settings: in vivo, read-out: Vdss; summary of the method: as §4
[23] = Volume of distribution in Beagle dog at 0.8 mg/kg, iv or 1.8 mg/kg, po; type: ADME, organism-based, Canis lupus familiaris; settings: in vivo, read-out: Vdss; summary of the method: as §2
[24] = Half life in Sprague-Dawley rat at 0.8 mg/kg, iv or 5.8 mg/kg, po; type: ADME, organism-based; settings: in vivo; summary of the method: as §4
[25] = Half life in Beagle dog at 0.8 mg/kg, iv or 1.8 mg/kg, po; type: ADME, organism-based, Canis lupus familiaris; settings: in vivo; summary of the method: as §2
[26] = Cmax in Beagle dog at 0.8 mg/kg, iv or 1.8 mg/kg, po; type: ADME, organism-based, Canis lupus familiaris; settings: in vivo; summary of the method: as §2
[27] = Cmax in Sprague-Dawley rat at 1.2 mg/kg, iv or 3.7 mg/kg, po; type: ADME, organism-based; settings: in vivo; summary of the method: as §2
[28] = Cmax in Beagle dog at 0.9 mg/kg, iv or 3.6 mg/kg, po; type: ADME, organism-based, Canis lupus familiaris; settings: in vivo; summary of the method: as §4
[29] = Cmax in cynomolgus monkey at 1.0 mg/kg, iv or 3.6 mg/kg, po; type: ADME, organism-based, Macaca fascicularis; settings: in vivo; summary of the method: as §4
[30] = Clearance in Sprague-Dawley rat at 1.2 mg/kg, iv or 3.7 mg/kg, po; type: ADME, organism-based; settings: in vivo; summary of the method: as §2
[31] = Clearance in Beagle dog at 0.9 mg/kg, iv or 3.6 mg/kg, po; type: ADME, organism-based, Canis lupus familiaris; settings: in vivo; summary of the method: as §4
[32] = Clearance in cynomolgus monkey at 1.0 mg/kg, iv or 3.6 mg/kg, po; type: ADME, organism-based, Macaca fascicularis; settings: in vivo; summary of the method: as §4
[33] = Oral bioavailability in Sprague-Dawley rat at 1.2 mg/kg, iv or 3.7 mg/kg, po; type: ADME, organism-based; settings: in vivo; summary of the method: as §2
[34] = Oral bioavailability in Beagle dog at 0.9 mg/kg, iv or 3.6 mg/kg, po; type: ADME, organism-based, Canis lupus familiaris; settings: in vivo; summary of the method: as §4
[35] = Oral bioavailability in cynomolgus monkey at 1.0 mg/kg, iv or 3.6 mg/kg, po; type: ADME, organism-based, Macaca fascicularis; settings: in vivo; summary of the method: as §4
[36] = Volume of distribution in Sprague-Dawley rat at 1.2 mg/kg, iv or 3.7 mg/kg, po; type: ADME, organism-based; settings: in vivo, read-out: Vdss; summary of the method: as §2
[37] = Volume of distribution in Beagle dog at 0.9 mg/kg, iv or 3.6 mg/kg, po; type: ADME, organism-based, Canis lupus familiaris; settings: in vivo, read-out: Vdss; summary of the method: as §4
[38] = Volume of distribution in cynomolgus monkey at 1.0 mg/kg, iv or 3.6 mg/kg, po; type: ADME, organism-based, Macaca fascicularis; settings: in vivo, read-out: Vdss; summary of the method: as §4
[39] = Half life in Sprague-Dawley rat at 1.2 mg/kg, iv or 3.7 mg/kg, po; type: ADME, organism-based; settings: in vivo; summary of the method: as §2
[40] = Half life in Beagle dog at 0.9 mg/kg, iv or 3.6 mg/kg, po; type: ADME, organism-based, Canis lupus familiaris; settings: in vivo; summary of the method: as §4
[41] = Half life in cynomolgus monkey at 1.0 mg/kg, iv or 3.6 mg/kg, po; type: ADME, organism-based, Macaca fascicularis; settings: in vivo; summary of the method: as §4

Chain of RNA-directed RNA polymerase (Hepacivirus hominis) (O39930 1-591): as the sequence (O39930 whole entry) above

CC(C)CCn1c(=O)c(C2=NS(=O)(=O)c3ccccc3N2)c(O)c2cc(NCC(=O)O)ccc21
EC90 [1]: 9.61 µM

O=c1c(C2=NS(=O)(=O)c3ccccc3N2)c(O)c2ccccc2n1-c1ccccc1
EC90 [1]: 1.87 µM

CC(C)CCn1c(=O)c(C2=NS(=O)(=O)c3ccccc3N2)c(O)c2c(F)cccc21
EC90 [1]: 2.07 µM

CC(C)CCn1c(=O)c(C2=NS(=O)(=O)c3ccccc3N2)c(O)c2cc(N)ccc21
EC90 [1]: 1.2 µM

O=c1c(C2=NS(=O)(=O)c3ccccc3N2)c(O)c2ccccc2n1CCC1CC1
clearance [2]: 1.7 mL/min/kg
clearance [3]: 1.73 mL/min/kg
bioavailability [4]: 78%
bioavailability [5]: 100%
bioavailability [6]: > 40%
Vd [7]: 0.25 L/kg
Vd [8]: 0.15 L/kg
Vd [9]: 0.19 L/kg
half-life [10]: 1.87 h
half-life [11]: 4.82 h
half-life [12]: 1.35 h
IC50 [13]: 0.013 µM
EC90 [1]: 0.808 µM
Cmax [14]: 6460 ng/mL
Cmax [15]: 5400 ng/mL
Cmax [16]: 7920 ng/mL
clearance [17]: 0.47 mL/min/kg

CC(C)CCn1c(=O)c(C2=NS(=O)(=O)c3ccccc3N2)c(O)c2ccccc21
clearance [18]: 10.1 mL/min/kg
clearance [19]: 0.5 mL/min/kg
bioavailability [20]: 70%
bioavailability [21]: 89%
Vd [22]: 0.44 L/kg
Vd [23]: 0.53 L/kg
half-life [24]: 0.607 h
half-life [25]: 14.3 h
EC90 [1]: 1.42 µM
Cmax [26]: 2230 ng/mL

CC(C)CCn1c(=O)c(C2=NS(=O)(=O)c3ccccc3N2)c(O)c2cc(OCC#N)ccc21
EC90 [1]: 1.61 µM

O=c1c(C2=NS(=O)(=O)c3ccccc3N2)c(O)c2ccccc2n1CC1CCC1
EC90 [1]: 1.19 µM

CC(C)CCn1c(=O)c(C2=NS(=O)(=O)c3ccccc3N2)c(O)c2cc(Cl)ccc21
IC50 [13]: 0.043 µM
EC90 [1]: 3.83 µM

CC(C)(C)CCn1c(=O)c(C2=NS(=O)(=O)c3ccccc3N2)c(O)c2cc(NCCO)ccc21
IC50 [13]: 0.048 µM
EC90 [1]: 1.44 µM

O=c1c(C2=NS(=O)(=O)c3ccccc3N2)c(O)c2ccccc2n1Cc1ccoc1
IC50 [13]: 0.027 µM
EC90 [1]: 2.53 µM

CC(C)CCn1c(=O)c(C2=NS(=O)(=O)c3ccccc3N2)c(O)c2cc(F)ccc21
EC90 [1]: 4.95 µM

CCOC(=O)CNc1ccc2c(c1)c(O)c(C1=NS(=O)(=O)c3ccccc3N1)c(=O)n2CCC(C)C
EC90 [1]: 0.998 µM

CC(C)CCn1c(=O)c(C2=NS(=O)(=O)c3ccccc3N2)c(O)c2cc(OCC(N)=O)ccc21
EC90 [1]: 2.41 µM

Cc1ccc2c(c1)c(O)c(C1=NS(=O)(=O)c3ccccc3N1)c(=O)n2CCC(C)C
Cmax [27]: 1220 ng/mL
Cmax [28]: 1960 ng/mL
Cmax [29]: 2140 ng/mL
clearance [30]: 1.65 mL/min/kg
clearance [31]: 1.09 mL/min/kg
clearance [32]: 5.32 mL/min/kg
bioavailability [33]: 100%
bioavailability [34]: > 50%
bioavailability [35]: > 53%
Vd [36]: 0.81 L/kg
Vd [37]: 0.72 L/kg
Vd [38]: 0.34 L/kg
half-life [39]: 5.29 h
half-life [40]: 9.06 h
half-life [41]: 0.828 h
IC50 [13]: 0.047 µM
EC90 [1]: 0.831 µM

CCCCn1c(=O)c(C2=NS(=O)(=O)c3ccccc3N2)c(O)c2ccccc21
IC50 [13]: 0.2 µM
EC90 [1]: 3.76 µM

CC(Br)CCn1c(=O)c(C2=Nc3ccccc3S(=O)(=O)N2)c(O)c2ccccc21 (stereo not drawn)
IC50 [13]: 0.29 µM

CC(C)CCn1c(=O)c(C2=Nc3ccccc3S(=O)(=O)N2)c(O)c2cc(O)ccc21
IC50 [13]: 0.198 µM
